Results published in ChEMBL document CHEMBL1770123, “SPF32629A and SPF32629B: enantioselective synthesis, determination of absolute configuration, cytotoxicity and antibacterial evaluation” (Eur J Med Chem, 2011).
≈ marks a conversion by molar mass, not a printed value. Calls of active or inactive are those of the source. No cut-off for these calls is given here.

Legend:
Staphylococcus aureus [1] = test: Antimicrobial activity against methicillin-resistant Staphylococcus aureus strain 2 TB4G at 1000 ug/disc after 24 hrs by disc diffusion method; assay type: functional
In short: (§1)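 Disc diffusion on 2.4% Mueller-Hinton agar inoculated with the strain. Paper discs 6 mm across were loaded with test compound and placed on the agar. Plates were incubated at 37 °C for 24 h. Read-out was the diameter of the inhibition zone in mm.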

Bacillus subtilis [2] = test: Antimicrobial activity against Bacillus subtilis at 500 ug/disc after 24 hrs by disc diffusion method; assay type: functional; conditions: read-out: DIZ
Staphylococcus aureus [3] = test: Antimicrobial activity against methicillin-resistant Staphylococcus aureus strain 1 TB3G after 24 hrs by microdilution method; assay type: functional
In short: (§2)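 Growth was judged by turbidity. The MIC was taken as the lowest concentration giving the lowest growth.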

[4] = test system: Staphylococcus epidermidis; test: Antimicrobial activity against Staphylococcus epidermidis at 1000 ug/disc after 24 hrs by disc diffusion method; assay type: functional; conditions: read-out: DIZ
A549 [5] = test: Cytotoxicity against human A549 cells assessed as cell death at 10 ug after 48 hrs by MTT assay; assay type: functional
In short: (§3)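 A549 cells were grown in DMEM with 2 mmol L-glutamine, 10% FBS, penicillin (50 IU/mL) and streptomycin, at 37 °C and 5% CO2. 1×10^4 cells/well were plated and treated 24 h later with compound diluted in medium for 48 h. Controls were DMSO-matched and untreated wells. MTT 0.4 mg/mL in PBS was added for 4 h in the dark, then DMSO for 4 h. A540 was read and reported as % live cells relative to untreated.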

A549 [6] = test: Cytotoxicity against human A549 cells assessed as cell death at 2 ug after 48 hrs by MTT assay; assay type: functional; in short: as §3
Staphylococcus aureus [7] = test: Antimicrobial activity against methicillin-resistant Staphylococcus aureus strain 4 TB5G after 24 hrs by microdilution method; assay type: functional; in short: as §2
Salmonella typhimurium [8] = test: Antimicrobial activity against Salmonella Typhimurium at 1000 ug/disc after 24 hrs by disc diffusion method; assay type: functional, Salmonella enterica subsp. enterica serovar Typhimurium; conditions: Salmonella enterica, read-out: DIZ
Listeria monocytogenes [9] = test: Antimicrobial activity against Listeria monocytogenes at 500 ug/disc after 24 hrs by disc diffusion method; assay type: functional
Staphylococcus aureus [10] = test: Antimicrobial activity against methicillin-resistant Staphylococcus aureus strain 1 TB3G at 1000 ug/disc after 24 hrs by disc diffusion method; assay type: functional; in short: as §1
A549 [11] = test: Cytotoxicity against human A549 cells assessed as cell death at 25 ug after 48 hrs by MTT assay; assay type: functional; in short: as §3
[12] = test system: Staphylococcus epidermidis; test: Antimicrobial activity against Staphylococcus epidermidis after 24 hrs by microdilution method; assay type: functional
In short: (§4)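 Growth was judged by turbidity, and the MIC was taken as the minimum concentration giving the lowest growth. Amikacin served as reference.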

Staphylococcus aureus [13] = test: Antimicrobial activity against Staphylococcus aureus at 500 ug/disc after 24 hrs by disc diffusion method; assay type: functional; in short: as §1
Escherichia coli [14] = test: Antimicrobial activity against Escherichia coli after 24 hrs by microdilution method; assay type: functional; in short: as §4
Klebsiella pneumoniae [15] = test: Antimicrobial activity against Klebsiella pneumoniae at 1000 ug/disc after 24 hrs by disc diffusion method; assay type: functional; conditions: read-out: DIZ
Staphylococcus aureus [16] = test: Antimicrobial activity against methicillin-resistant Staphylococcus aureus strain 2 TB4G after 24 hrs by microdilution method; assay type: functional; in short: as §2
Escherichia coli [17] = test: Antimicrobial activity against Escherichia coli at 500 ug/disc after 24 hrs by disc diffusion method; assay type: functional; conditions: read-out: DIZ
Salmonella typhimurium [18] = test: Antimicrobial activity against Salmonella Typhimurium at 500 ug/disc after 24 hrs by disc diffusion method; assay type: functional, Salmonella enterica subsp. enterica serovar Typhimurium; conditions: Salmonella enterica, read-out: DIZ
Staphylococcus aureus [19] = test: Antimicrobial activity against methicillin-resistant Staphylococcus aureus strain 1 TB3G at 500 ug/disc after 24 hrs by disc diffusion method; assay type: functional; in short: as §1
A549 [20] = test: Cytotoxicity against human A549 cells assessed as cell death at 5 ug after 48 hrs by MTT assay; assay type: functional; in short: as §3
Listeria monocytogenes [21] = test: Antimicrobial activity against Listeria monocytogenes after 24 hrs by microdilution method; assay type: functional; in short: as §4
Klebsiella pneumoniae [22] = test: Antimicrobial activity against Klebsiella pneumoniae after 24 hrs by microdilution method; assay type: functional; in short: as §4
Klebsiella pneumoniae [23] = test: Antimicrobial activity against Klebsiella pneumoniae at 500 ug/disc after 24 hrs by disc diffusion method; assay type: functional; conditions: read-out: DIZ
Staphylococcus aureus [24] = test: Antimicrobial activity against Staphylococcus aureus at 1000 ug/disc after 24 hrs by disc diffusion method; assay type: functional
Staphylococcus aureus [25] = test: Antimicrobial activity against methicillin-resistant Staphylococcus aureus strain 2 TB4G at 500 ug/disc after 24 hrs by disc diffusion method; assay type: functional; in short: as §1
A549 [26] = test: Cytotoxicity against human A549 cells assessed as cell death at 1 ug after 48 hrs by MTT assay; assay type: functional; in short: as §3
Staphylococcus aureus [27] = test: Antimicrobial activity against methicillin-resistant Staphylococcus aureus strain 4 TB5G at 1000 ug/disc after 24 hrs by disc diffusion method; assay type: functional; in short: as §1
Staphylococcus aureus [28] = test: Antimicrobial activity against Staphylococcus aureus after 24 hrs by microdilution method; assay type: functional; in short: as §4
Salmonella typhimurium [29] = test: Antimicrobial activity against Salmonella Typhimurium after 24 hrs by microdilution method; assay type: functional, Salmonella enterica subsp. enterica serovar Typhimurium; conditions: Salmonella enterica; in short: as §4
[30] = test system: Staphylococcus epidermidis; test: Antimicrobial activity against Staphylococcus epidermidis at 500 ug/disc after 24 hrs by disc diffusion method; assay type: functional; conditions: read-out: DIZ
Bacillus subtilis [31] = test: Antimicrobial activity against Bacillus subtilis at 1000 ug/disc after 24 hrs by disc diffusion method; assay type: functional; conditions: read-out: DIZ
Escherichia coli [32] = test: Antimicrobial activity against Escherichia coli at 1000 ug/disc after 24 hrs by disc diffusion method; assay type: functional; conditions: read-out: DIZ
Listeria monocytogenes [33] = test: Antimicrobial activity against Listeria monocytogenes at 1000 ug/disc after 24 hrs by disc diffusion method; assay type: functional
Bacillus subtilis [34] = test: Antimicrobial activity against Bacillus subtilis after 24 hrs by microdilution method; assay type: functional; in short: as §4
Staphylococcus aureus [35] = test: Antimicrobial activity against methicillin-resistant Staphylococcus aureus strain 4 TB5G at 500 ug/disc after 24 hrs by disc diffusion method; assay type: functional; in short: as §1
A549 [36] = test: Cytotoxicity against human A549 cells after 48 hrs by MTT assay; assay type: functional, cell-based; conditions: A549, 48 h
In short: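 A549 cells were kept in DMEM with 2 mM L-glutamine, 10% FBS, penicillin 50 IU/mL and streptomycin at 37 °C under 5% CO2. 1×10^4 cells per well were treated 24 h after seeding with compounds diluted in medium for 48 h. MTT (0.4 mg/mL in PBS) was added for 4 h in the dark, formazan was dissolved in DMSO for 4 h and absorbance read at 540 nm. Viability was expressed as % of untreated cells, and IC50 was derived.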

## CC(C)CC(=O)O[C@@H](c1ccccc1)c1cc(O)c(C(=O)O)c(=O)[nH]1
Staphylococcus aureus [1]; read-out: DIZ
  zone of inhibition at 1000 µg/disc: 12 mm
Bacillus subtilis [2]
  zone of inhibition at 500 µg/disc: 5 mm
Staphylococcus aureus [3]
  MIC: > 100 µg/mL
[4]
  zone of inhibition at 1000 µg/disc: 18 mm
A549 [5]
  Activity: 77.23%
A549 [6]
  Activity: 25.23%
Staphylococcus aureus [7]
  MIC: > 100 µg/mL
Salmonella typhimurium [8]
  zone of inhibition at 1000 µg/disc: 19 mm
Listeria monocytogenes [9]; read-out: DIZ
  zone of inhibition at 500 µg/disc: 10 mm
Staphylococcus aureus [10]; read-out: DIZ
  zone of inhibition at 1000 µg/disc: 10 mm
A549 [11]
  Activity: 82.46%
[12]
  MIC: 100 µg/mL (≈ 290 µM)
Staphylococcus aureus [13]; read-out: DIZ
  zone of inhibition at 500 µg/disc: 7 mm
Escherichia coli [14]
  MIC: 25 µg/mL (≈ 72.4 µM)
Klebsiella pneumoniae [15]
  zone of inhibition at 1000 µg/disc: 20 mm
Staphylococcus aureus [16]
  MIC: > 100 µg/mL
Escherichia coli [17]
  zone of inhibition at 500 µg/disc: 9 mm
Salmonella typhimurium [18]
  zone of inhibition at 500 µg/disc: 11 mm
Staphylococcus aureus [19]; read-out: DIZ
  zone of inhibition at 500 µg/disc: 5 mm
A549 [20]
  Activity: 47.69%
Listeria monocytogenes [21]
  MIC: > 100 µg/mL
Klebsiella pneumoniae [22]
  MIC: 100 µg/mL (≈ 290 µM)
Klebsiella pneumoniae [23]
  zone of inhibition at 500 µg/disc: 13 mm
Staphylococcus aureus [24]; read-out: DIZ
  zone of inhibition at 1000 µg/disc: 16 mm
Staphylococcus aureus [25]; read-out: DIZ
  zone of inhibition at 500 µg/disc: 7 mm
A549 [26]
  Activity: 9.53%
Staphylococcus aureus [27]; read-out: DIZ
  zone of inhibition at 1000 µg/disc: 10 mm
Staphylococcus aureus [28]
  MIC: > 100 µg/mL
Salmonella typhimurium [29]
  MIC: > 100 µg/mL
[30]
  zone of inhibition at 500 µg/disc: 11 mm
Bacillus subtilis [31]
  zone of inhibition at 1000 µg/disc: 12 mm
Escherichia coli [32]
  zone of inhibition at 1000 µg/disc: 18 mm
Listeria monocytogenes [33]; read-out: DIZ
  zone of inhibition at 1000 µg/disc: 18 mm
Bacillus subtilis [34]
  MIC: 50 µg/mL (≈ 145 µM)
Staphylococcus aureus [35]; read-out: DIZ
  zone of inhibition at 500 µg/disc: 6 mm
A549 [36]
  IC50: 9 µM

## COc1cc([C@@H]2c3cc4c(cc3[C@@H](O[C@@H]3O[C@@H]5CO[C@@H](C)O[C@H]5[C@H](O)[C@H]3O)[C@H]3COC(=O)[C@H]23)OCO4)cc(OC)c1O [ETOPOSIDE]
A549 [5]
  Activity: 55.33%
A549 [6]
  Activity: 9.12%
A549 [11]
  Activity: 69.48%
A549 [20]
  Activity: 25.91%
A549 [26]
  Activity: 5.54%
A549 [36]
  IC50: 11 µM

## CC(C)CC(=O)O[C@H](c1ccccc1)c1cc(O)cc(=O)[nH]1
Staphylococcus aureus [1]
  diameter of the inhibition zone (DIZ): inactive
Bacillus subtilis [2]
  zone of inhibition at 500 µg/disc: 10 mm
[4]
  zone of inhibition at 1000 µg/disc: 17 mm
A549 [5]
  Activity: 50.39%
A549 [6]
  Activity: 18.59%
Salmonella typhimurium [8]
  zone of inhibition at 1000 µg/disc: 20 mm
Listeria monocytogenes [9]
  diameter of the inhibition zone (DIZ): inactive
Staphylococcus aureus [10]
  diameter of the inhibition zone (DIZ): inactive
A549 [11]
  Activity: 75.78%
Staphylococcus aureus [13]
  diameter of the inhibition zone (DIZ): inactive
Klebsiella pneumoniae [15]
  zone of inhibition at 1000 µg/disc: 24 mm
Escherichia coli [17]
  zone of inhibition at 500 µg/disc: 13 mm
Salmonella typhimurium [18]
  zone of inhibition at 500 µg/disc: 12 mm
Staphylococcus aureus [19]
  diameter of the inhibition zone (DIZ): inactive
A549 [20]
  Activity: 48.82%
Klebsiella pneumoniae [23]
  zone of inhibition at 500 µg/disc: 14 mm
Staphylococcus aureus [24]
  diameter of the inhibition zone (DIZ): inactive
Staphylococcus aureus [25]
  diameter of the inhibition zone (DIZ): inactive
A549 [26]
  Activity: 3.13%
Staphylococcus aureus [27]
  diameter of the inhibition zone (DIZ): inactive
[30]
  zone of inhibition at 500 µg/disc: 8 mm
Bacillus subtilis [31]
  zone of inhibition at 1000 µg/disc: 19 mm
Escherichia coli [32]
  zone of inhibition at 1000 µg/disc: 20 mm
Listeria monocytogenes [33]
  diameter of the inhibition zone (DIZ): inactive
Staphylococcus aureus [35]
  diameter of the inhibition zone (DIZ): inactive
A549 [36]
  IC50: 10 µM
